Measurements of several laboratories.
Protocols differ between the studies behind these lines.
Observed: enzyme activity
Action: inhibitor
INSR: Insulin receptor (INSR, Homo sapiens, UniProt P06213)
INSR phosphorylated: Insulin receptor, phosphorylated (INSR, Homo sapiens, UniProt P06213)

| Structure (SMILES) | target | technique | tested at | remaining activity [%] |
| --- | --- | --- | --- | --- |
| Cc1cnc(NC2CCOCC2)nc1-n1cnc(C(=O)NC(CN)c2cc(F)cc(Cl)c2)c1 (stereo not drawn) | INSR | radiometric | 1 µM | 103 |
| CC(C)(C)C(=O)c1sc(NC2CCCCC2)nc1N | INSR | – | 10 µM | 93 |
| CC(C)(O)[C@H]1CC[C@H](Nc2ccc3ncc(-c4cccc(C(F)(F)F)c4)n3n2)CC1 | INSR | – | 1 µM | 102 |
| CCCOc1ccc(OC)c(F)c1C(=O)c1ccc(C(=O)N[C@@H]2CNC[C@H]2NC(=O)c2ccc3[nH]ncc3c2)cc1 | INSR | – | 10 µM | 101 |
| FC(F)c1nc2ccccc2n1-c1nc(N2CCOCC2)nc(N2CCOCC2)n1 | INSR | – | 10 µM | 104 |
| Cc1[nH]c(/C=C2\C(=O)Nc3ccc(F)cc32)c(C)c1C(=O)N[C@H]1CCN(C(=O)N(C)C)C1 | INSR | – | 1 µM | 87 |
| O=C(Nc1cnn(-c2csc(C(=O)NC3COC3)c2)c1)Nc1ccccc1Cl | INSR | – | 5 µM | 98.4 |
| COc1cc(Nc2cnc(C#N)c(O[C@H](C)CN(C)C)n2)ncc1-c1cnn(C)c1 | INSR | radiometric | 10 µM | 84 |
| CCN(CC)c1ccc(C2=NNC(=O)CC2C)cc1[N+](=O)[O-] (stereo not drawn) | INSR phosphorylated | – | 10 µM | 95 |
| Nc1nc(Nc2ccccc2)sc1C(=O)c1c(F)cccc1F | INSR | – | 10 µM | 88 |
| CC(C)(C)c1nc2c(s1)c1nc(N)ncc1c1ccc(NS(=O)(=O)c3c(F)cccc3F)c(F)c12 | INSR | radiometric | 1 µM | 112 |
| COc1cc(Cl)c(C(=O)N[C@@H](CN[C@H]2CC[C@@H](N)CC2)Cc2ccc(C#N)cc2)cc1-c1ccc(CN[C@H](C)c2ccc(C)cc2)o1 | INSR phosphorylated | – | 1 µM | 100 |
